This note sets out measurements from ChEMBL document CHEMBL1125255, “Romazarit: a potential disease-modifying antirheumatic drug” (J Med Chem, 1991).

Data set [1] relates to Rattus norvegicus. The experiment in a line: Hepatic effect assessed by increase in liver weight after 14 days of dosing at 50 mg/kg orally. In kind it is functional. The method, boiled down:
(§1)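 Type II collagen arthritis rats, eight per group, daily oral dosing as sodium salts in water for 14 days. Liver weight recorded at termination and expressed as percentage change versus normal animals.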

In data set [2] the test system is Rattus norvegicus. Description: Radiographic change was judged in the area of the talus joint, using an arbitrary scoring system upon termination of the test (14 days dosing of 50 mg/kg) in a model of type II collagen arthritis in the rat. Type of data set: functional. Conditions: 336 h. The method, boiled down: (§2)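 Type II collagen arthritis rats, eight per group, oral sodium salts daily from grouping (day 1). Hind limbs X-rayed post mortem. Tibia/talus and tarsus damage scored 0–3 per foot by two observers and averaged; left and right summed (max 6). Compared with arthritic controls by Mann–Whitney U test.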

For data set [3], the system named is Rattus norvegicus. The experiment in a line: Radiographic change was judged in the area of the tarsus region, using an arbitrary scoring system upon termination of the test (14 days dosing of 50 mg/kg) in a model of type II collagen arthritis in the rat. Type of data set: functional. As to conditions: 336 h. The method, boiled down: as §2
For data set [4], the species on record is Rattus norvegicus. Description: Percent decrease in serum haptoglobin evaluated in a developing adjuvant arthritis model rats.
The subject of data set [5] is Rattus norvegicus. Description: Compound was evaluated in developing adjuvant arthritis model rats for its effect on paw edema. Also on record: concentration or dose not given beside the values. In kind it is functional. The gist of the method: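 Female Allen and Hanbury hooded rats, five per group. Right hind paw injected sc on day 0 with heat-killed M. tuberculosis in paraffin oil (5 mg/mL). Compounds given orally as sodium salts in water. Paw volumes of both hind paws measured days 1–4, 1 h after dosing. Percent inhibition taken from area under the curve of the between-paw volume difference.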

Data set [6] can be described thus: Partition coefficient (logP). Type of data set: physicochemical. Conditions: octanol/water. The gist of the method:
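Compound dissolved in disodium hydrogen phosphate/citric acid buffer pH 7.4 and partitioned against equal volume octan-1-ol. Buffer-phase UV absorbance read before and after partitioning near λmax. P′ from the octanol:buffer absorbance ratio.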

The subject of data set [7] is Rattus norvegicus. The experiment in a line: Hepatic effect assessed by increase in catalase levels after 14 days of dosing at 50 mg/kg orally. In kind it is functional. The gist of the method:
(§3)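 Type II collagen arthritis rats, eight per group, given oral sodium salts daily for 14 days. At termination liver homogenized in ice-cold 0.25 M sucrose and spun 2000 rpm 10 min. Catalase followed by decline in A240 from H2O2 breakdown, expressed as first-order rate constant K. Result given as % change versus normals.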

Data set [8] has as its system Rattus norvegicus. The experiment in a line: Radiographic change was judged in the area of the talus joint, using an arbitrary scoring system upon termination of the test (0.5 mg/kg 1-5 days dosing,0.25 mg/kg 6-15 days dosing)in a model of type II collagen arthritis in the rat. Type of data set: functional. The gist of the method:
as §2

Data set [9] can be described thus: Inhibition of prostaglandin synthetase in sheep seminal vesicle. Also on record: species or system Ovis aries. The method, boiled down: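 Sheep seminal vesicle enzyme (2.5 mg/mL) preincubated 5 min at 30 °C with or without compound (sodium salt, aqueous) plus glutathione 1 mM and adrenaline 625 μM. Integrated prostaglandin/thromboxane peak area compared with the no-drug control.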

For data set [10], the species on record is Rattus norvegicus. The experiment in a line: Percent decrease in serum haptoglobin evaluated in a developing adjuvant arthritis model rats; No significant effect.
Data set [11] concerns Rattus norvegicus. Description: Radiographic change was judged in the area of the talus joint, using an arbitrary scoring system upon termination of the test (14 days dosing of 1 mg/kg) in a model of type II collagen arthritis in the rat. Conditions: 336 h. Type of data set: functional. The gist of the method: as §2
Data set [12] concerns Rattus norvegicus. Description: Radiographic change was judged in the area of the tarsus region, using an arbitrary scoring system upon termination of the test (14 days dosing of 1 mg/kg) in a model of type II collagen arthritis in the rat. Type of data set: functional. Conditions: 336 h. The gist of the method: as §2
Another data set relates to Mononuclear cell line. Description: Inhibition of human PGE-2 production. In kind it is functional, cell-based. The method, boiled down: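 Human blood mononuclear cells from healthy volunteers stimulated with 2.5 μg/mL phytohaemagglutinin and incubated 24 h with compound (sodium salt). PGE2 measured by RIA.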
Data set [13] has as its system Rattus norvegicus. Description: Hepatic effect assessed by increase in catalase levels after 14 days of dosing at 100 mg/kg orally. In kind it is functional. The gist of the method: as §3
The test system of data set [14] is Rattus norvegicus. The experiment in a line: Hepatic effect assessed by increase in liver weight after 14 days of dosing at 100 mg/kg orally. Type of data set: functional. The gist of the method: as §1
The test system of data set [15] is Rattus norvegicus. Description: Radiographic change was judged in the area of the tarsus region, using an arbitrary scoring system upon termination of the test (14 days dosing of 100 mg/kg) in a model of type II collagen arthritis in the rat. In kind it is functional. As to conditions: 336 h. The method, boiled down:
as §2

Data set [16] has as its system Rattus norvegicus. The experiment in a line: Radiographic change was judged in the area of the talus joint, using an arbitrary scoring system upon termination of the test (14 days dosing of 100 mg/kg) in a model of type II collagen arthritis in the rat. Type of data set: functional. Conditions: 336 h. The method, boiled down: as §2

Values joined by “and” are separate entries in the source; they are usually repeats but may differ in a detail not shown here. Equal values may be shown once. Active and inactive are the calls of the source. The rule behind the calls is not given here.

A word on the inhibition in vivo: it is the percentage by which the read-out fell short of the control. The term Inhibition denotes the share of the control response that was lost under treatment. As a reminder, the logP is a log measure of how a compound divides between an organic and an aqueous phase. For `CC(C)(OCc1cnn(-c2ccc(Cl)cc2)c1)C(=O)O`, the Change with Rattus norvegicus [1] is 70%; in the data set with Rattus norvegicus [7] it was 180%. For the same molecule, the inhibition in vivo at 50 mg/kg with Rattus norvegicus [2] was 15%; with Rattus norvegicus [3], 18%. Besides, the Decrease in the data set filed under Rattus norvegicus [4] came out at 37%. Also, in the data set with Rattus norvegicus [5], the Inhibition is 76%. The molecule further gave a logP in [6] of 0.04.
Take `C[C@@H]1C[C@H]2[C@@H]3CCC4=CC(=O)C=C[C@]4(C)[C@@]3(F)[C@@H](O)C[C@]2(C)[C@@]1(O)C(=O)CO` [DEXAMETHASONE]: the Inhibition in the data set with Rattus norvegicus [8] was 95% and 98%.
Usually IC50 stands for the concentration needed to halve the response being measured. Turning to `COc1ccc2c(c1)c(CC(=O)O)c(C)n2C(=O)c1ccc(Cl)cc1` [INDOMETHACIN], the IC50 stood at 1200 nM in data set [9] and 300 nM in the data set on Mononuclear cell line. Besides, the Decrease result in the data set filed under Rattus norvegicus [10] is “inactive”. The inhibition in vivo at 1 mg/kg in the data set on Rattus norvegicus [11] turned out to be 48%; with Rattus norvegicus [12], 45%. Also, the Inhibition in the data set with Rattus norvegicus [5] is given as 84%.
`CC(C)(OCc1ccn(-c2ccc(Cl)cc2)n1)C(=O)O`: the results for the Change in the data set on Rattus norvegicus [1] and in the data set with Rattus norvegicus [7] were 13% and 90%, respectively. Further, the inhibition in vivo at 50 mg/kg was found to be 48% with Rattus norvegicus [2] and 32% with Rattus norvegicus [3]. The Decrease in the data set listed under Rattus norvegicus [4] came to 30%. The Inhibition with Rattus norvegicus [5] is 46%. This molecule yielded a logP in data set [6] of 0.
Consider `CC(C)(OCc1cc(-c2ccc(Cl)cc2)on1)C(=O)O`, for which the Change with Rattus norvegicus [13] turned out to be 140%; in the data set with Rattus norvegicus [14] it was 41%. In addition, the inhibition in vivo at 100 mg/kg in the data set with Rattus norvegicus [15] came out at 42%; in the data set on Rattus norvegicus [16] it was 24%. For the same molecule, the Decrease in the data set listed under Rattus norvegicus [4] is on record as 34%. For the same molecule, the Inhibition in the data set on Rattus norvegicus [5] turned out to be 64%. In [6], this molecule yielded a logP of 0.46.
